ChEMBL document CHEMBL1123792, “Nonsteroidal cardiotonics. 1. 2-Pyridyl-6,7-dihydro-3H,5H-pyrrolo[2,3-f]benzimidazol-6-ones, a novel class of cardiotonic agents” (1987)

Legend:
Felis catus [1] = assay: Effective dose required to produce an increase in dP/dt50, blood pressure by 1500 mmHg/s was determined in cat by intravenous administration; type: functional
Outline: (§1)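 Cats of either sex on pentobarbitone (45 mg/kg ip, then 0.1 mg/kg × min infusion), ventilated, open chest. Dextran 10 mL/kg iv, then desacetylmepitranolol 0.3 mg/kg iv for β-blockade failure. LVP/HR via Millar tip in left ventricle; BP, dP/dt50. Rising iv bolus doses 10 min apart, read at 10 min. ED1.5 = dose raising dP/dt50 by 1500 mmHg/s; usually mean of four.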

Felis catus [2] = assay: Maximum increase in dP/dt recorded in mmHg/s at the dose 3.0 mg/kg administered intravenously in cat; type: functional; conditions: route intravenous; outline: as §1
Canis familiaris [3] = assay: Effective dose required to produce an increase in dP/dt50, blood pressure by 1500 mmHg/s was determined in dog by intravenous administration; type: functional, Canis lupus familiaris
Outline: (§2)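 Conscious mongrel dogs (both sexes, 25–30 kg), chronically instrumented via left thoracotomy, used ≥10 days after surgery. Femoral artery BP, Millar tip LV pressure, femoral vein injection. dP/dt taken at LVP 60 mmHg. Increasing iv doses 10 min apart, readings every 10 min. ED1.5 = dose raising dP/dt by 1500 mmHg/s; max = peak rise from control; usually mean of four.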

Canis familiaris [4] = assay: Maximum increase in dP/dt recorded in mmHg/s at the dose 3.0 mg/kg administered intravenously in dog; type: functional, Canis lupus familiaris; parameters: unit not given here; conditions: route intravenous; outline: as §2
Rattus norvegicus [5] = assay: Effective dose required to produce an increase in dP/dt50, blood pressure by 1500 mmHg/s was determined in rat by intravenous administration; type: functional
Outline: (§3)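 Anesthetized rats, dP/dt50, BP and HR (HR from LVP by pulse counter) recorded continuously. Increasing single bolus doses into jugular vein, 0.5 mL/kg, 10 min apart. Values read 10 min post-injection as steady state, not 1–3 min peak. ED1.5 = dose raising dP/dt50 by 1500 mmHg/s; max = peak rise from control; usually mean of four.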

Rattus norvegicus [6] = assay: Maximum increase in dP/dt recorded in mmHg/s at the dose 3.0 mg/kg administered intravenously in rat.; type: functional; conditions: route intravenous; outline: as §3
Rattus norvegicus [7] = assay: Maximum increase in dP/dt recorded in mmHg/s at the dose 10.0 mg/kg administered intravenously in rat.; type: functional; conditions: route intravenous; outline: as §3
Felis catus [8] = assay: Maximum increase in dP/dt recorded in mmHg/s at the dose 10.0 mg/kg administered intravenously in cat; type: functional; conditions: route intravenous; outline: as §1
Felis catus [9] = assay: Maximum increase in dP/dt recorded in mmHg/s at the dose 1.0 mg/kg administered intravenously in cat; type: functional; conditions: route intravenous; outline: as §1
Felis catus [10] = assay: Maximum increase in dP/dt recorded in mmHg/s at the dose 0.1 mg/kg administered intravenously in cat; type: functional; conditions: route intravenous; outline: as §1
Rattus norvegicus [11] = assay: Maximum increase in dP/dt recorded in mmHg/s at the dose 1.0 mg/kg administered intravenously in rat.; type: functional; conditions: route intravenous; outline: as §3
Canis familiaris [12] = assay: Maximum increase in dP/dt recorded in mmHg/s at the dose in parentheses administered intravenously in dog; type: functional, Canis lupus familiaris; outline: as §2
Canis familiaris [13] = assay: Maximum increase in dP/dt recorded in mmHg/s at the dose 1.0 mg/kg administered intravenously in dog; type: functional, Canis lupus familiaris; conditions: route intravenous; outline: as §2
Felis catus [14] = assay: Maximum increase in dP/dt recorded in mmHg/s at the dose 0.3 mg/kg administered intravenously in cat; type: functional; conditions: route intravenous; outline: as §1
Rattus norvegicus [15] = assay: Maximum increase in dP/dt recorded in mmHg/s at the dose 0.1 mg/kg administered intravenously in rat.; type: functional; conditions: route intravenous; outline: as §3

Row | SMILES | ED1.5 (Felis catus [1]) | ED1.5 (Canis familiaris [3]) | ED1.5 (Rattus norvegicus [5]) | other results
1 | CCOC(=O)C1(C)C(=O)Nc2cc3[nH]c(-c4ccncc4)nc3cc21 (configuration not stated) | 0.25 mg/kg | 0.64 mg/kg | 0.09 mg/kg | Max (Felis catus [2]): 3700 mmHg/s; Max (Canis familiaris [4]): >3.6; Max (Rattus norvegicus [6]): 4200 mmHg/s
2 | CC1(C)C(=O)Nc2cc3[nH]c(Cc4ccncc4)nc3cc21 | 0.6 mg/kg | – | 1.14 mg/kg | Max (Rattus norvegicus [7]): 4100 mmHg/s; Max (Felis catus [8]): 3800 mmHg/s
3 | CC1(C(=O)NN)C(=O)Nc2cc3[nH]c(-c4ccncc4)nc3cc21 (configuration not stated) | – | – | >10 mg/kg | –
4 | CC1(C)C(=O)Nc2cc3[nH]c(CCc4ccncc4)nc3cc21 | – | – | >10 mg/kg | –
5 | O=C1Nc2cc3[nH]c(-c4ccncc4)nc3cc2C12CCCC2 | 0.08 mg/kg | 0.77 mg/kg | 0.2 mg/kg | Max (Felis catus [9]): 2800 mmHg/s; Max (Canis familiaris [4]): 2.2; Max (Rattus norvegicus [6]): 3300 mmHg/s
6 | CCC1C(=O)Nc2cc3[nH]c(-c4cccnc4)nc3cc21 (configuration not stated) | 0.15 mg/kg | – | 0.39 mg/kg | Max (Felis catus [9]): 2300 mmHg/s; Max (Rattus norvegicus [7]): 4000 mmHg/s
7 | CC1C(=O)Nc2cc3[nH]c(-c4ccncc4)nc3cc21 (configuration not stated) | 0.01 mg/kg | 0.58 mg/kg | 0.02 mg/kg | Max (Felis catus [10]): 2500 mmHg/s; Max (Canis familiaris [4]): 1.7; Max (Rattus norvegicus [11]): 4400 mmHg/s
8 | CC1(C)C(=O)Nc2cc3[nH]c(-c4cc[n+]([O-])cc4)nc3cc21 | – | 0.44 mg/kg | 0.03 mg/kg | Max (Canis familiaris [12]): 1800 mmHg/s; Max (Rattus norvegicus [11]): 4900 mmHg/s
9 | CC1(C)C(=O)Nc2cc3[nH]c(-c4ccccn4)nc3cc21 | 0.23 mg/kg | 1.11 mg/kg | 0.96 mg/kg | Max (Felis catus [2]): 2700 mmHg/s; Max (Canis familiaris [4]): 1.7; Max (Rattus norvegicus [6]): 2400 mmHg/s
10 | O=C1Nc2cc3[nH]c(-c4ccncc4)nc3cc2C1C1CCCC1 (configuration not stated) | – | – | >10 mg/kg | –
11 | CCCCc1ccc(-c2nc3cc4c(cc3[nH]2)C(C)(C)C(=O)N4)nc1 | – | – | >3 mg/kg | –
12 | CC1(C)C(=O)Nc2cc3[nH]c(-c4ccnc(O)c4)nc3cc21 | 0.21 mg/kg | – | 0.87 mg/kg | Max (Felis catus [9]): 2400 mmHg/s; Max (Rattus norvegicus [7]): 3400 mmHg/s
13 | Cc1ccc(-c2nc3cc4c(cc3[nH]2)C(C)(C)C(=O)N4)cn1 | – | – | >3 mg/kg | –
14 | Cc1cc(-c2nc3cc4c(cc3[nH]2)C(C)(C)C(=O)N4)ccn1 | 0.03 mg/kg | 0.51 mg/kg | 0.29 mg/kg | Max (Felis catus [10]): 2700 mmHg/s; Max (Canis familiaris [13]): 1800 mmHg/s; Max (Rattus norvegicus [11]): 2500 mmHg/s
15 | CC1(C)C(=O)Nc2cc3[nH]c(/C=C/c4cccnc4)nc3cc21 | – | – | 1.21 mg/kg | Max (Rattus norvegicus [7]): 4300 mmHg/s
16 | CCC1(CC)C(=O)Nc2cc3[nH]c(-c4ccncc4)nc3cc21 | – | – | >3 mg/kg | Max (Rattus norvegicus [7]): 1900 mmHg/s
17 | CC1(C)C(=O)Nc2cc3[nH]c(-c4ccnc(Cl)c4)nc3cc21 | 0.07 mg/kg | – | 0.07 mg/kg | Max (Rattus norvegicus [11]): 3900 mmHg/s
18 | COc1nc(C)ccc1-c1nc2cc3c(cc2[nH]1)C(C)(C)C(=O)N3 | – | – | >10 mg/kg | –
19 | CC(C)CC1C(=O)Nc2cc3[nH]c(-c4ccncc4)nc3cc21 (configuration not stated) | – | – | >3 mg/kg | –
20 | CCC1C(=O)Nc2cc3[nH]c(-c4ccncc4)nc3cc21 (configuration not stated) | 0.04 mg/kg | 0.09 mg/kg | 0.06 mg/kg | Max (Felis catus [14]): 2500 mmHg/s; Max (Canis familiaris [13]): 2300 mmHg/s; Max (Rattus norvegicus [6]): 4500 mmHg/s
21 | CC(C)C1C(=O)Nc2cc3[nH]c(-c4ccncc4)nc3cc21 (configuration not stated) | – | – | >3 mg/kg | Max (Rattus norvegicus [7]): 2200 mmHg/s
22 | CC1(C)C(=O)Nc2cc3[nH]c(-c4cccnc4)nc3cc21 | 0.02 mg/kg | 0.51 mg/kg | 1 mg/kg | Max (Felis catus [14]): 3500 mmHg/s; Max (Canis familiaris [4]): 2.5; Max (Rattus norvegicus [6]): 3500 mmHg/s
23 | CC1C(=O)Nc2cc3[nH]c(-c4cccnc4)nc3cc21 (configuration not stated) | 0.03 mg/kg | 0.08 mg/kg | 0.06 mg/kg | Max (Felis catus [14]): 2300 mmHg/s; Max (Canis familiaris [13]): 2400 mmHg/s; Max (Rattus norvegicus [6]): 4600 mmHg/s
24 | CC1(C)C(=O)Nc2cc3[nH]c(-c4ccncc4)nc3cc21 [ADIBENDAN] | 0.01 mg/kg | 0.2 mg/kg | 0.01 mg/kg | Max (Felis catus [14]): 2000 mmHg/s; Max (Canis familiaris [13]): 2000 mmHg/s; Max (Rattus norvegicus [15]): 3700 mmHg/s
25 | Cc1[nH]c(=O)c(C#N)cc1-c1ccncc1 [MILRINONE] | 0.13 mg/kg | 0.4 mg/kg | 0.14 mg/kg | Max (Canis familiaris [13]): 2000 mmHg/s; Max (Rattus norvegicus [7]): 3400 mmHg/s; Max (Felis catus [8]): 3000 mmHg/s
